# According to ChEMBL document CHEMBL1150693, “Structures of new dammarane-type Triterpene Saponins from the flower buds of Panax notoginseng and hepatoprotective effects of principal Ginseng Saponins” (2003):
# What was measured:
# Assay type in all cases: functional
# Details in all cases: route intraperitoneal
# Mus musculus [1] = assay: Hepatoprotective activity against D-galactosamine/LPS-induced liver injury in ddY mouse assessed as inhibition of serum alanine transaminase level at 100 mg/kg, ip administered 1 hr before D-galactosamine/LPS challenge by Reitman-Frankel method
# Summary of the method: (§1)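 Male ddY mice (about 25-27 g) fasted 20 h; liver injury induced by i.p. D-GalN (350 mg/kg) plus LPS (10 µg/kg, Salmonella enteritidis) in saline. Test sample given i.p. 1 h before challenge. Blood taken from infraorbital venous plexus 10 h after D-GalN/LPS; sALT and sAST measured by Reitman-Frankel method (Karmen units). Mean ± SEM; one-way ANOVA with Dunnett's test.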
# Mus musculus [2] = assay: Hepatoprotective activity against D-galactosamine/LPS-induced liver injury in ddY mouse assessed as inhibition of serum aspartate transaminase level at 100 mg/kg, ip administered 1 hr before D-galactosamine/LPS challenge by Reitman-Frankel method; summary of the method: as §1
# Mus musculus [3] = assay: Hepatoprotective activity against D-galactosamine/LPS-induced liver injury in ddY mouse assessed as inhibition of serum alanine transaminase level at 50 mg/kg, ip administered 1 hr before D-galactosamine/LPS challenge by Reitman-Frankel method; summary of the method: as §1
# Mus musculus [4] = assay: Hepatoprotective activity against D-galactosamine/LPS-induced liver injury in ddY mouse assessed as inhibition of serum aspartate transaminase level at 50 mg/kg, ip administered 1 hr before D-galactosamine/LPS challenge by Reitman-Frankel method; summary of the method: as §1
# Mus musculus [5] = assay: Hepatoprotective activity against D-galactosamine/LPS-induced liver injury in ddY mouse assessed as inhibition of serum aspartate transaminase level at 20 mg/kg, ip administered 1 hr before D-galactosamine/LPS challenge by Reitman-Frankel method
# Summary of the method: (§2)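 Male ddY mice (about 25-27 g) fasted 20 h; liver injury induced by ip D-GalN (350 mg/kg) plus LPS (10 µg/kg, Salmonella enteritidis) in saline. Sample given ip 1 h before D-GalN/LPS. Blood drawn from infraorbital venous plexus 10 h after challenge; sALT and sAST measured by Reitman-Frankel kit, in Karmen units; % inhibition reported. Means ± SEM; one-way ANOVA with Dunnett's test.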
# Mus musculus [6] = assay: Hepatoprotective activity against D-galactosamine/LPS-induced liver injury in ddY mouse assessed as inhibition of serum alanine transaminase level at 20 mg/kg, ip administered 1 hr before D-galactosamine/LPS challenge by Reitman-Frankel method; summary of the method: as §2
SMILES,inhibition in vivo at 100 mg/kg (Mus musculus [1]),inhibition in vivo at 100 mg/kg (Mus musculus [2]),inhibition in vivo at 50 mg/kg (Mus musculus [3]),inhibition in vivo at 50 mg/kg (Mus musculus [4]),inhibition in vivo at 20 mg/kg (Mus musculus [5]),inhibition in vivo at 20 mg/kg (Mus musculus [6])
CC(C)=CCC[C@](C)(O[C@@H]1O[C@H](CO)[C@@H](O)[C@H](O)[C@H]1O)[C@H]1CC[C@]2(C)[C@@H]1[C@H](O)C[C@@H]1[C@@]3(C)CC[C@H](O)C(C)(C)[C@@H]3[C@@H](O[C@@H]3O[C@H](CO)[C@@H](O)[C@H](O)[C@H]3O[C@@H]3O[C@H](CO)[C@@H](O)[C@H](O)[C@H]3O)C[C@]12C,34%,40%,,,,
CC(C)=CCC[C@](C)(O[C@@H]1O[C@H](CO[C@@H]2O[C@H](CO)[C@@H](O)[C@H](O)[C@H]2O)[C@@H](O)[C@H](O)[C@H]1O)[C@H]1CC[C@]2(C)[C@@H]1[C@H](O)C[C@@H]1[C@@]3(C)CC[C@H](O[C@@H]4O[C@H](CO)[C@@H](O)[C@H](O)[C@H]4O[C@@H]4O[C@H](CO)[C@@H](O)[C@H](O)[C@H]4O)C(C)(C)[C@@H]3CC[C@]12C [GINSENOSIDE RB1],33%,40%,,,,
CC(C)=CCC[C@](C)(O[C@@H]1O[C@H](CO[C@@H]2OC[C@@H](O)[C@H](O)[C@H]2O)[C@@H](O)[C@H](O)[C@H]1O)[C@H]1CC[C@]2(C)[C@@H]1[C@H](O)C[C@@H]1[C@@]3(C)CC[C@H](O[C@@H]4O[C@H](CO)[C@@H](O)[C@H](O)[C@H]4O[C@@H]4O[C@H](CO)[C@@H](O)[C@H](O)[C@H]4O)C(C)(C)[C@@H]3CC[C@]12C [GINSENOSIDE RB3],91%,80%,77%,72%,,
CC(C)=CCC[C@](C)(O[C@@H]1O[C@H](CO[C@@H]2O[C@@H](CO)[C@H](O)[C@H]2O)[C@@H](O)[C@H](O)[C@H]1O)[C@H]1CC[C@]2(C)[C@@H]1[C@H](O)C[C@@H]1[C@@]3(C)CC[C@H](O[C@@H]4O[C@H](CO)[C@@H](O)[C@H](O)[C@H]4O[C@@H]4O[C@H](CO)[C@@H](O)[C@H](O)[C@H]4O)C(C)(C)[C@@H]3CC[C@]12C [GINSENOSIDE RC],89%,87%,77%,80%,,
CC(C)=CCC[C@](C)(O[C@@H]1O[C@H](CO)[C@@H](O)[C@H](O)[C@H]1O)[C@H]1CC[C@]2(C)[C@@H]1[C@H](O)C[C@@H]1[C@@]3(C)CC[C@H](O[C@@H]4O[C@H](CO)[C@@H](O)[C@H](O)[C@H]4O[C@@H]4O[C@H](CO)[C@@H](O)[C@H](O)[C@H]4O)C(C)(C)[C@@H]3CC[C@]12C [GINSENOSIDE RD],97%,93%,,,,
CC(C)=CCC[C@](C)(O[C@@H]1O[C@H](CO)[C@@H](O)[C@H](O)[C@H]1O)[C@H]1CC[C@]2(C)[C@@H]1[C@H](O)C[C@@H]1[C@@]3(C)CC[C@H](O)C(C)(C)[C@@H]3[C@@H](O[C@@H]3O[C@H](CO)[C@@H](O)[C@H](O)[C@H]3O[C@@H]3O[C@@H](C)[C@H](O)[C@@H](O)[C@H]3O)C[C@]12C [GINSENOSIDE RE],92%,90%,,,,
CC(C)=CCC[C@](C)(O[C@@H]1O[C@H](CO)[C@@H](O)[C@H](O)[C@H]1O)[C@H]1CC[C@]2(C)[C@@H]1[C@H](O)C[C@@H]1[C@@]3(C)CC[C@H](O)C(C)(C)[C@@H]3[C@@H](O[C@@H]3O[C@H](CO)[C@@H](O)[C@H](O)[C@H]3O)C[C@]12C [GINSENOSIDE RG1],30%,12%,,,,
CC(C)=CCC[C@](C)(O)[C@H]1CC[C@]2(C)[C@@H]1[C@H](O)C[C@@H]1[C@@]3(C)CC[C@H](O)C(C)(C)[C@@H]3[C@@H](O[C@@H]3O[C@H](CO)[C@@H](O)[C@H](O)[C@H]3O)C[C@]12C [GINSENOSIDE RH1],93%,90%,,,,
CC(C)=CCC[C@](C)(O[C@@H]1O[C@H](CO[C@@H]2O[C@H](CO)[C@@H](O)[C@H](O)[C@H]2O)[C@@H](O)[C@H](O)[C@H]1O)[C@H]1CC[C@]2(C)[C@@H]1[C@H](O)C[C@@H]1[C@@]3(C)CC[C@H](O[C@@H]4O[C@H](CO)[C@@H](O)[C@H](O)[C@H]4O)C(C)(C)[C@@H]3CC[C@]12C [GYPENOSIDE XVII],95%,91%,,,,
C[C@]12CCC(=O)C=C1CC[C@@H]1[C@@H]2[C@@H](O)C[C@@]2(C)[C@H]1CC[C@]2(O)C(=O)CO [HYDROCORTISONE],,,,,97%,99%
CC(C)=CCC[C@](C)(O[C@@H]1O[C@H](CO)[C@@H](O)[C@H](O)[C@H]1O)[C@H]1CC[C@]2(C)[C@@H]1[C@H](O)C[C@@H]1[C@@]3(C)CC[C@H](O)C(C)(C)[C@@H]3[C@@H](O[C@@H]3O[C@H](CO)[C@@H](O)[C@H](O)[C@H]3O[C@@H]3OC[C@@H](O)[C@H](O)[C@H]3O)C[C@]12C [NOTOGINSENOSIDE R1],87%,89%,,,,
CC(C)=CCC[C@](C)(O[C@@H]1O[C@H](CO[C@@H]2O[C@H](CO)[C@@H](O)[C@H](O)[C@H]2O)[C@@H](O)[C@H](O)[C@H]1O)[C@H]1CC[C@]2(C)[C@@H]1[C@H](O)C[C@@H]1[C@@]3(C)CC[C@H](O)C(C)(C)[C@@H]3[C@@H](O[C@@H]3O[C@H](CO)[C@@H](O)[C@H](O)[C@H]3O)C[C@]12C [notoginsenoside-R6],32%,44%,,,,
